Test results from ChEMBL document CHEMBL1132490, “Improving the nicotinic pharmacophore with a series of (Isoxazole)methylene-1-azacyclic compounds: synthesis, structure-activity relationship, and molecular modeling” (J Med Chem, 1999).

Experiments:
[1] = biological target: Neuronal acetylcholine receptor; test: In vitro displacement of [3H]methylcarbamylcholine from nicotinic acetylcholine receptor in rat brain cortex; format: tissue-based
Procedure, shortened: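 Male Mol:WIST rat cerebral cortex (fresh or frozen), homogenised in 50 mM Tris-HCl pH 7.4 with 120 mM NaCl, 5 mM KCl, 2 mM CaCl2, 1 mM MgCl2, spun 40000g 10 min; pellet resuspended. Incubated with [3H]MCC (2 nM final) and test salt, 60 min at 0 °C; GF/B filtration (0.5% PEI), scintillation counting. IC50 by nonlinear regression.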

[2] = biological target: Muscarinic acetylcholine receptor; test: In vitro displacement of [3H]oxotremorine-M from muscarinic acetylcholine receptor in rat brain cortex; format: tissue-based

SMILES	IC50 [1] [µM]	IC50 [2] [µM]
Cc1cc(/C=C2/CCN(C)C2)on1	0.783	4.42
Cc1cc(/C=C2/CN3CCCC2C3)on1 (configuration not stated)	0.053	1.57
Cc1cc(/C=C2\CCN(C)C2)on1	> 1	15.7
Cc1cc(/C=C2\CCCNC2)on1	> 1	6.95
COCc1cc(/C=C2/CN3CCC2CC3)on1	> 1	4
Cc1cc(/C=C2\CCCN(C)C2)on1	> 1	9.54
CC(C)c1cc(/C=C2/CN3CCC2CC3)on1	> 1	2.28
CCc1cc(/C=C2\CN3CCC2CC3)on1	0.1	0.566
Cc1cnoc1/C=C1\CN2CCC1C2 (configuration not stated)	0.00032	0.019
CC(C)c1cc(/C=C2\CN3CCC2CC3)on1	0.107	0.911
C/C(=C1/CN2CCC1CC2)c1cc(C)no1	0.715	2.263
Cc1cc(/C=C2/CCCNC2)on1	0.087	7.22
Cc1cc(/C=C2/CCNC2)on1	> 1	3.29
Cc1cc(/C=C2/CN3CCC2C3)on1 (configuration not stated)	0.023	1.02
Cc1cc(/C=C2\CN3CCC2C3)on1 (configuration not stated)	0.029	0.276
Cc1cc(/C=C2/CN3CCC2CC3)on1	0.504	1.81
CCCc1cc(/C=C2/CN3CCC2CC3)on1	> 1	1.93
COCc1cc(/C=C2\CN3CCC2CC3)on1	0.218	1.47
C(=C1/CN2CCC1CC2)/c1ccno1	0.00165	0.312
Cc1cnoc1/C=C1\CN2CCC1CC2	0.0032	0.418
Cc1cc(/C(F)=C2\CN3CCC2CC3)on1	0.255	1.45
CCc1cc(/C=C2/CN3CCC2CC3)on1	> 1	0.867
Cc1noc(/C=C2/CN3CCC2CC3)c1C	> 1	0.373
Cc1cc(C=C2CNC2)on1	> 1	19.3
Cc1cc(/C=C2/CCCN(C)C2)on1	> 1	5.76
CCCc1cc(/C=C2\CN3CCC2CC3)on1	0.167	0.852
Cc1cc(/C=C2\CN3CCC2CC3)on1	0.0039	0.658
Cc1cc(/C=C2\CN3CCCC2C3)on1 (configuration not stated)	0.13	0.898
Clc1ccc(C2CC3CCC2N3)cn1 (racemic) [EPIBATIDINE]		> 0.001
